Assay results: ChEMBL document CHEMBL1131329, “Synthesis and antiviral activity of novel acyclic nucleosides: discovery of a cyclopropyl nucleoside with potent inhibitory activity against herpesviruses” (J Med Chem, 1998)
Values after ≈ are worked out from the molar mass of the structure shown.

What was measured:
[1] = tested on: CCRF-CEM; assay: Cytotoxic concentration against uninfected CEM cells; type: functional, Homo sapiens
Outline: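 Uninfected CEM cells in RPMI 1640 with 10% FCS, exposed to test compound for 7 days at 37 °C in 5% CO2. Cytotoxicity measured by MTT dye uptake and expressed as CC25. Triplicate.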

[2] = tested on: HFF; assay: Selectivity index is the ratio between IC50 (Anti-VZV Activity (DM625 in HFF Cells)) and minimum cytotoxic concentration (against HFF cells) values of the compound; type: functional
[3] = tested on: CCRF-CEM; assay: Inhibitory activity against 1RF strain of HIV-1 by plaque reduction assay in CEM cells; type: functional, cell-based
Outline: (§1)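 CEM cells pregrown in RPMI 1640 with 10% FCS; HIV-1 RF strain, 32-100 CCID50 units per 0.1 mL, added together with test compound. Incubated 7 days at 37 °C in 5% CO2. CPE inhibition read by MTT dye uptake; IC50 derived. Triplicate.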

[4] = tested on: Vero; assay: Cytotoxic concentration to uninfected vero cells; type: functional, Chlorocebus sabaeus
Outline: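 Uninfected Vero cells were run through the same neutral red dye-uptake method as the antiviral test: 3-fold dilutions in EMEM with 2% FBS, 3 days at 37 °C in 5% CO2, A550 read. CC50 is the concentration giving 50% of the cell-control OD. Quadruplicate.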

[5] = tested on: Vero; assay: Inhibition of Tomioka strain of herpes simplex virus( Tomioka strain of HSV-1) by quantitative CPE reduction assay in vero cells; type: functional, cell-based, Human alphaherpesvirus 1
Outline: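 Vero cells in EMEM with 2% FBS, 3-fold compound dilutions, infected with HSV-1 Tomioka at about 100 TCID50 per well. After 3 days at 37 °C in 5% CO2, cells stained with neutral red for 45 min. Dye eluted in pH 4.2 citrate-ethanol, A550 read. Cell control set to 100% and blank to 0%; IC50 is the concentration giving 50% OD. Quadruplicate.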

[6] = tested on: HFF; assay: Inhibitory activity against DM625 strain of zoster virus(VZV) by plaque reduction assay in HFF cells; type: functional, cell-based; settings: Homo sapiens
[7] = tested on: HFF; assay: Minimum cytotoxic concentration against uninfected HFF cells; type: functional, Homo sapiens
Outline: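 Uninfected HFF cells under MEM with 2% FBS in 0.25% agarose overlay with test compound, 5 days at 37 °C in 5% CO2. Examined microscopically for gross morphologic changes, then treated with MTT and 30% SDS; highest concentration 320 μg/mL. Value is the minimum concentration giving morphologic change. Triplicate.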

[8] = tested on: CCRF-CEM; assay: Compound tested for inhibitory activity by plaque reduction assay against HIV-1RF strain in CEM cells; type: functional, cell-based; settings: Homo sapiens; outline: as §1
[9] = tested on: CCRF-CEM; assay: compound tested for anti-HIV-1 activity by plaque reduction assay against HIV-1 in CEM cells; type: functional; settings: Homo sapiens; outline: as §1
[10] = tested on: CCRF-CEM; assay: compound tested for inhibitory activity by plaque reduction assay against HIV-1 in CEM cells; type: functional, cell-based; settings: Homo sapiens
[11] = Homo sapiens, CCRF-CEM, read-out: IC50
[12] = Chlorocebus sabaeus, Vero, read-out: CC50
[13] = Chlorocebus sabaeus, Vero, read-out: IC50

Row | SMILES | CC25 [1] [µg/mL] | IC50 [3, 11] [µg/mL] | CC50 [4, 12] [µg/mL] | IC50 [5, 13] [µg/mL] | also measured
1 | Nc1ncnc2c1ncn2C[C@]1(CO)C[C@@H]1CO | 19.8 (≈ 79.4 µM) | > 100 | 120 (≈ 481 µM) | 47 (≈ 189 µM) | SI [2]: 16; IC50 [6]: 19.8 µg/mL (≈ 79.4 µM); MTC [7]: 320
2 | Nc1nc(O)c2ncn(C[C@@]3(CO)O[C@@H]3CO)c2n1 | – | – | > 500 | > 500 | –
3 | Nc1nc(O)c2ncn(C[C@@]3(CO)C[C@H]3CO)c2n1 | >100 | > 100 | > 500 | 10 (≈ 37.7 µM) | SI [2]: 16; IC50 [6]: 19.4 µg/mL (≈ 73.1 µM); MTC [7]: 320 µg/mL
4 | OC[C@@H]1C[C@@]1(CO)Cn1cnc2c(O)ncnc21 | >100 | 25.7 (≈ 103 µM) | > 500 | > 500 | –
5 | Nc1ccn(C[C@]2(CO)C[C@H]2CO)c(=O)n1 | >100 | > 100 | > 500 | > 500 | –
6 | Nc1nc(O)c2ncn(CC3[C@@H](CO)[C@H]3CO)c2n1 (stereo partly drawn) | – | – | > 500 | > 500 | –
7 | Nc1nc(O)c2ncn(C[C@@]3(CO)O[C@H]3CO)c2n1 | – | – | > 500 | 14 (≈ 52.4 µM) | –
8 | OC[C@H]1C[C@@]1(CO)Cn1cnc2c(O)ncnc21 | >100 | 20.1 (≈ 80.3 µM) | > 500 | > 500 | –
9 | Nc1ccn(C[C@]2(CO)C[C@@H]2CO)c(=O)n1 | >100 | 23.7 (≈ 105 µM) | > 500 | 120 (≈ 533 µM) | –
10 | Nc1nc(O)c2ncn(CC3[C@H](CO)[C@H]3CO)c2n1 (stereo partly drawn) | – | – | > 500 | > 500 | SI [2]: 1.3; IC50 [6]: 240 µg/mL (≈ 905 µM); MTC [7]: 320 µg/mL
11 | Nc1nc(O)c2ncn(C/C(=C\CO)CO)c2n1 | >100 | > 100 | > 500 | 4.2 (≈ 16.7 µM) | SI [2]: 100; IC50 [6]: 3.2 µg/mL (≈ 12.7 µM); MTC [7]: 320 µg/mL
12 | Nc1ncnc2c1ncn2C/C(=C/CO)CO | >100 | > 100 | 260 (≈ 1110 µM) | > 500 | –
13 | Cc1cn(C/C(=C/CO)CO)c(=O)[nH]c1=O | >100 | > 100 | > 500 | > 500 | –
14 | Cc1cn(C/C(=C\CO)CO)c(=O)[nH]c1=O | >100 | > 100 | > 500 | > 500 | –
15 | Nc1ncc2ncn(CC3(CO)CC3CO)c2n1 (stereo not drawn) | – | – | > 500 | 30 (≈ 120 µM) | –
16 | Nc1nc(O)c2ncn(C/C(=C/CO)CO)c2n1 | >100 | > 100 | > 500 | 4.2 (≈ 16.7 µM) | SI [2]: >6.1; IC50 [6]: 52.8 µg/mL (≈ 210 µM); MTC [7]: >320 µg/mL
17 | Nc1nc(O)c2ncn(C[C@]3(CO)C[C@H]3CO)c2n1 | >100 | > 100 | 240 (≈ 905 µM) | 0.02 (≈ 0.0754 µM) | SI [2]: 1600; IC50 [6]: 0.2 µg/mL (≈ 0.754 µM); MTC [7]: 320 µg/mL
18 | Nc1ncnc2c1ncn2C/C(=C\CO)CO | >100 | – | 260 (≈ 1110 µM) | > 500 | IC50 [8]: > 100 µg/mL
19 | Nc1nc(N)c2ncn(CC3(CO)CC3CO)c2n1 (stereo not drawn) | >100 | 32.1 (≈ 121 µM) | > 500 | 29 (≈ 110 µM) | –
20 | Nc1nc(O)c2ncn(C[C@@]3(CO)C[C@@H]3CO)c2n1 (stereo in doubt; 3) | – | – | – | – | CC50 [4]: 530 µg/mL (≈ 2000 µM); IC50 ([5]; vero): 0.046 µg/mL (≈ 0.173 µM)
21 | Nc1nc(O)c2ncn(C[C@@]3(CO)C[C@@H]3CO)c2n1 (stereo in doubt; 3b) | – | – | > 500 | – | IC50 ([5]; vero): 2.2 µg/mL (≈ 8.29 µM)
22 | Cc1cn(C[C@]2(CO)C[C@@H]2CO)c(=O)[nH]c1=O (stereo in doubt; 41a) | >100 | – | > 500 | > 500 | IC50 ([3]; ccrf-cem): > 100 µg/mL
23 | Cc1cn(C[C@]2(CO)C[C@@H]2CO)c(=O)[nH]c1=O (stereo in doubt; 41b) | – | – | – | – | IC50 ([3]; ccrf-cem): 3.2 µg/mL (≈ 13.3 µM)
24 | Nc1nc2c(ncn2COCCO)c(=O)[nH]1 [ACYCLOVIR] | – | – | 820 (≈ 3640 µM) | 0.81 (≈ 3.6 µM) | MTC [7]: > 320 µg/mL
25 | Cc1cn([C@H]2C[C@H](N=[N+]=[N-])[C@@H](CO)O2)c(=O)[nH]c1=O [ZIDOVUDINE] | – | – | – | – | CC25 [9]: 35.6 µg/mL (≈ 133 µM); IC50 [10]: 0.003 µg/mL (≈ 0.0112 µM)
